Laboratory results taken from ChEMBL document CHEMBL1148955, “Chemical constituents from the Colombian medicinal plant Maytenus laevis” (2004).
Activity calls are given as the source filed them. The calls are words filed in the database; no cut-off is given here.

Columns and labels:
PBMC [1] = test: Induction of IL6 production in human PBMC at 1 ug/ml after 48 hrs by ELISA; format: functional
Outline: (§1)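 PBMCs were isolated from heparinized venous blood by Ficoll-Hypaque density gradient centrifugation. Cells were cultured at 1 × 10^6/mL in RPMI 1640 with 10% fetal calf serum, with or without compound at 1 or 10 µg/mL, for 48 h at 37 °C. Cytokines in the culture supernatants were measured by commercial ELISA kits.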

PBMC [2] = test: Induction of IL6 production in human PBMC at 10 ug/ml after 48 hrs by ELISA; format: functional; outline: as §1
PBMC [3] = test: Induction of IL12 production in human PBMC at 1 ug/ml after 48 hrs by ELISA; format: functional; outline: as §1
PBMC [4] = test: Induction of IL12 production in human PBMC at 10 ug/ml after 48 hrs by ELISA; format: functional; outline: as §1
PBMC [5] = test: Induction of TNFalpha production in human PBMC at 1 ug/ml after 48 hrs by ELISA; format: functional; outline: as §1
PBMC [6] = test: Induction of TNFalpha production in human PBMC at 10 ug/ml after 48 hrs by ELISA; format: functional; outline: as §1
PBMC [7] = test: Induction of IFN-gamma production in human PBMC at 1 ug/ml after 48 hrs by ELISA; format: functional, cell-based; outline: as §1
PBMC [8] = test: Induction of IFN-gamma production in human PBMC at 10 ug/ml after 48 hrs by ELISA; format: functional, cell-based; outline: as §1
PBMC [9] = test: Induction of IL4 production in human PBMC at 1 ug/ml after 48 hrs by ELISA; format: functional, cell-based; outline: as §1
PBMC [10] = test: Induction of IL4 production in human PBMC at 10 ug/ml after 48 hrs by ELISA; format: functional, cell-based; outline: as §1
PBMC [11] = test: Induction of IL10 production in human PBMC at 1 ug/ml after 48 hrs by ELISA; format: functional, cell-based; outline: as §1
PBMC [12] = test: Induction of IL10 production in human PBMC at 10 ug/ml after 48 hrs by ELISA; format: functional, cell-based; outline: as §1

| SMILES | Activity (PBMC [1]) | Activity (PBMC [2]) | Activity (PBMC [3]) | Activity (PBMC [4]) | Activity (PBMC [5]) | Activity (PBMC [6]) | Activity (PBMC [7]) | Activity (PBMC [8]) | Activity (PBMC [9]) | Activity (PBMC [10]) | Activity (PBMC [11]) | Activity (PBMC [12]) |
| --- | --- | --- | --- | --- | --- | --- | --- | --- | --- | --- | --- | --- |
| CC(C)c1cc2c(cc1O)[C@@]1(C)CCC[C@](C)(C(=O)O)[C@@H]1CC2 [LAMBERTIC ACID] | 59.8 pg/mL | 1454.4 pg/mL | <7.8 pg/mL | <7.8 pg/mL | <7.8 pg/mL | <7.8 pg/mL | inactive | inactive | inactive | inactive | inactive | inactive |
| CC(=O)O[C@@H]1[C@@H]2[C@@H](OC(C)=O)[C@@]34O[C@@]2(C)COC(=O)c2cccnc2C(C)C(C)C(=O)O[C@@H]([C@H](O)[C@H](OC(C)=O)[C@@]3(COC(=O)c2ccccc2)[C@@H]1OC(C)=O)[C@]4(C)O (some centres undefined) | 136.1 pg/mL | 110.1 pg/mL | <7.8 pg/mL | <7.8 pg/mL | <7.8 pg/mL | <7.8 pg/mL | inactive | inactive | inactive | inactive | inactive | inactive |
| CC1(C)[C@@H](O)CC[C@]2(C)[C@H]3CC=C4[C@@H]5C[C@@]6(C)C[C@H](OC6=O)[C@]5(C)CC[C@@]4(C)[C@]3(C)CC[C@@H]12 [3-EPIABRUSLACTONE A] | <7.8 pg/mL | 308.4 pg/mL | <7.8 pg/mL | <7.8 pg/mL | <7.8 pg/mL | <7.8 pg/mL | inactive | inactive | inactive | inactive | inactive | inactive |
| COc1ccc([C@H]2Oc3cc(O)cc(O)c3C[C@H]2O)cc1OC | 473.4 pg/mL | 198.6 pg/mL | <7.8 pg/mL | <7.8 pg/mL | <7.8 pg/mL | <7.8 pg/mL | inactive | inactive | inactive | inactive | inactive | inactive |
| CC1(C)[C@@H](O)CC[C@]2(C)[C@H]3CC=C4[C@H]5C[C@](C)(C(=O)O)CC[C@]5(C)CC[C@@]4(C)[C@]3(C)CC[C@@H]12 [EPIKATONIC ACID] | 16.2 pg/mL | 22.9 pg/mL | <7.8 pg/mL | <7.8 pg/mL | <7.8 pg/mL | <7.8 pg/mL | inactive | inactive | inactive | inactive | inactive | inactive |
| C[C@@H]1[C@@]23CC[C@H]4[C@@](C)(CC[C@@]5(C)[C@@H]6C[C@](C)(C(=O)O)CC[C@]6(C)CC[C@]45C)[C@@H]2CC[C@@]1(O)OC3 [SALASPERMIC ACID] | 857.3 pg/mL | 109.6 pg/mL | 21.6 pg/mL | <7.8 pg/mL | 54.5 pg/mL | <7.8 pg/mL | inactive | inactive | inactive | inactive | inactive | inactive |
| CC1(C)[C@@H](O)CC[C@]2(C)[C@H]3CC=C4[C@H]5C[C@](C)(C(=O)O)C[C@@H](O)[C@]5(C)CC[C@@]4(C)[C@]3(C)CC[C@@H]12 | 57.5 pg/mL | 297.6 pg/mL | <7.8 pg/mL | <7.8 pg/mL | <7.8 pg/mL | <7.8 pg/mL | inactive | inactive | inactive | inactive | inactive | inactive |
